Experimental data published in paper PMC11299136 (ACS Applied Materials & Interfaces, 2024).

B1: bovine trypsin (protein, UniProt P00760 24-246, looked up)
Serine protease 1: IVGGYTCGANTVPYQVSLNSGYHFCGGSLINSQWVVSAAHCYKSGIQVRLGEDNINVVEGNEQFISASKSIVHPSYNSNTLNNDIMLIKLKSAASLNSRVASISLPTSCASAGTQCLISGWGNTKSSGTSYPDVLKCLKAPILSDSSCKSAYPGQITSNMFCAGYLEGGKDSCQGDSGGPVVCSGKLQGIVSWGSGCAQKNKPGVYTKVCNYVSWIKQTIASN

Columns and labels:
[1] = Temperature-dependent circular dichroism; format: physicochemical
Outline: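 Proteins were either diluted in PBS or dispersed in PFOc with 1 mM dispersant. The aqueous samples were heated between 40 and 90 °C, with a CD spectrum taken at each temperature. The PFOc dispersions were heat-treated at 40, 55, 70 and 85 °C for 15 min each, then mixed with PBS to elute the protein before CD. Each condition was run in triplicate, and representative spectra were reported.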

HepG2 cells = assay: Cellular toxicity, MTT assay; format: cell-based, human; settings: 2–128 μL fluorous solvent added to culture medium, 48 h
Outline: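 HepG2 cells seeded at 2000 cells/well and allowed to adhere overnight. Dispersant at 10 nM–1 mM in culture medium, or 2–128 μL fluorous solvent added to the medium, for 48 h. Serum-free medium served as the negative control and 20% DMSO in serum-free medium as the positive control. Then 0.5 mg/mL MTT in serum-free medium for 2 h, formazan dissolved in DMSO, A540 read. Viability was normalized between the two controls.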

bacteria = assay: Control bacterial viability; format: cell-based; settings: component alone: PFOc mixed with bacterial media, or PD-7 added to PBS
[2] = dispersed in PFOc using PD-7, heated up to 85 °C

Row | Molecule | change in secondary structure on heating (CD) [1, 2] | toxicity toward human liver cells (HepG2 cells) | MIC / bacterial viability (bacteria) | change in secondary structure on heating (CD) ([1]; saline (PBS) control formulation, 40–85 °C)
1 | bovine serum albumin [BSA] | minimal changes in secondary structure |  |  | 
2 | rabbit serum immunoglobulin [IgG] | minimal changes in secondary structure |  |  | 
3 | FC(F)(F)C(F)(F)C(F)(F)C(F)(F)C(F)(F)C(F)(F)C(F)(F)C(F)(F)F [PFOc, perfluorooctane] |  | biocompatible | no MIC could be calculated | 
4 | β-galactosidase | minimal changes in secondary structure |  |  | 
5 | B1 | minimal changes in secondary structure |  |  | minimal change in structure
